From paper PMC5477238 (Clinical cancer research : an official journal of the …, 2016)

Tests used:
[1] = tested on: LC-2/ad cells; assay: Apoptosis assay; assay type: cell-based, human; details: 24-hour incubation
Method in brief: (§1)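 Cells kept in F-12K or RPMI with 10% (vol/vol) FBS at 37°C in humidified 5% CO2. They were split into 10-cm dishes and, 24 hours later, exposed to a range of test compound concentrations for 24 hours. Lysates were prepared in RIPA buffer. Cleaved caspase-3 and cleaved PARP were detected by standard Western blotting.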

[2] = tested on: TT cells; assay: Apoptosis assay; assay type: cell-based, human; details: 24-hour incubation
Method in brief: as §1

[3] = tested on: HUVEC cells; details: at 1 μmol/L; cited from earlier work
[4] = tested on: LC-2/ad cells (CCDC6-RET); assay: Cell viability assay; assay type: cell-based; details: Homo sapiens, 72 h, read-out: IC50 (cell viability)
[5] = tested on: TT cells (RET C634W); assay: Cell viability assay; assay type: cell-based; details: Homo sapiens, 96 h, read-out: IC50 (cell viability)
[6] = tested on: phospho-RET, phospho-PLCγ, phospho-ERK, phospho-MEK in LC-2/ad cells; assay: Western blot of RET pathway phosphorylation; assay type: cell-based, human; details: 50 nmol/L to 5 μmol/L, 2 hours
[7] = tested on: RET-rearranged lung cancers; details: cited from earlier work

Compound	apoptosis (cleaved caspase-3 and cleaved PARP) [1]	apoptosis (cleaved caspase-3 and cleaved PARP) [2]	growth inhibitory activity toward HUVEC cells [3]	IC50 [4]	IC50 [5]	ERK and MEK phosphorylation [6]	patients requiring a dose reduction due to drug-related toxicities ([7]; phase II study)	overall response rate ([7]; phase II trial)
COc1cc2ncnc(Oc3cccc(NC(=O)Nc4cc(C(C)(C)C(F)(F)F)on4)c3)c2cc1OC.Cl [RXDX-105, 1-(3-(6,7-dimethoxyquinazolin-4-yloxy)phenyl)-3-(5-(1,1,1-trifluoro-2-methylpropan-2-yl)isoxazol-3-yl)urea hydrochloride]	induced apoptosis	no cleavage of caspase-3 and PARP	no growth inhibitory activity	–	–	–	–	–
CCc1cc2c(cc1N1CCC(N3CCOCC3)CC1)C(C)(C)c1[nH]c3cc(C#N)ccc3c1C2=O [alectinib]	induced apoptosis	no cleavage of caspase-3 and PARP was seen in the TT cells, except for the higher doses of alectinib	–	204 nM	90 nM	neither RXDX-105 nor alectinib treatment showed detectable change	–	–
COc1cc2nccc(Oc3ccc(NC(=O)C4(C(=O)Nc5ccc(F)cc5)CC4)cc3)c2cc1OC [cabozantinib]	induced apoptosis	no cleavage of caspase-3 and PARP	–	98 nM	77 nM	able to decrease phospho-ERK and phospho-MEK at as low as 50 nmol/L	approximately two thirds	28%
